Reference: ChEMBL document CHEMBL4304791, “DABMA: A Derivative of ABMA with Improved Broad-Spectrum Inhibitory Activity of Toxins and Viruses” (ACS Med Chem Lett, 2019)
Calls of active or inactive are those of the source. No cut-off for these calls is given here.

Experiments:
A549 [1] = test: Induction of lysosomal activation in human A549 cells assessed as increase in endosomal volume by measuring Lamp 1 expression at 30 uM incubated for 6 hrs by immunostaining based confocal microscopic analysis; type: functional, cell-based
Vero [2] = test: Inhibition of TcsL-induced cytotoxicity against African green monkey Vero cells assessed as reversal of toxin-induced cell rounding at 30 uM in presence of TcsL after 16 hrs by inverted microscopic analysis; type: functional, cell-based; conditions: Chlorocebus sabaeus
Outline: (§1)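 Vero cells were given compound (30 μM) or DMSO, then increasing doses of TcdB for 4 h or TcsL for 16 h. Cell rounding was imaged by inverted microscope. Rounded cells were counted and normalised to total Hoechst-counterstained cells (>100 cells per treatment).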

[3] = Cytotoxicity against human HeLa cells assessed as reduction in cell viability incubated for 20 hrs by Alamar blue assay; type: cell-based
A549 [4] = test: Inhibition of colony formation in human A549 cells assessed as reduction in colony forming unit at 30 to 60 uM incubated for 16 hrs followed by fresh medium supplementation and measured after 7 days by crystal violet-staining based assay; type: cell-based; conditions: a549, 16 h
Outline: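 Colony-forming assay of A549 cells with compound at 30 or 60 μM, DMSO vehicle, and paclitaxel (5 μM) as positive control; n = 2.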

Vero [5] = test: Inhibition of TcsL-induced cytotoxicity against African green monkey Vero cells assessed as reversal of toxin-induced cell rounding after 16 hrs by inverted microscopic analysis; type: functional, cell-based; conditions: Chlorocebus sabaeus; outline: as §1
PC-3 = test: Cytoprotection activity in human PC3 cells assessed as inhibition of diphtheria induced toxicity incubated for 20 hrs followed by replacement of [14c]-Leucine containing medium and measured after 4 hrs by liquid scintillation analysis; type: functional, cell-based
A-431 = test: Cytoprotection activity in human A431 cells assessed as inhibition of diphtheria induced toxicity incubated for 20 hrs followed by replacement of [14c]-Leucine containing medium and measured after 4 hrs by liquid scintillation analysis; type: functional, cell-based
A549 [6] = test: Increase in cholesterol accumulation in human A549 cells at 30 uM incubated for 18 hrs by choelesterol-avid filipin-3 staining based confocal microscopic analysis; type: functional, cell-based
Outline: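 A549 cells were treated 18 h with compound or DMSO, fixed, and stained with Filipin III for cholesterol. Confocal imaging; fluorescence quantified in >30 cells (mean ± SEM), unpaired t test versus DMSO.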

A549 [7] = test: Induction of morphological changes in human A549 cells assessed as change in endoplasmic reticulum at 30 uM incubated for 24 hrs by cyto-painter dye based inverted microscopic method; type: functional, cell-based
A549 [8] = test: Inhibition of diphtheria induced toxicity in human A549 cells assessed as protection factor at 15 uM incubated for 20 hrs in presence of bafilomycin A1 followed by replacement of [14c]-Leucine containing medium and measured after 4 hrs by liquid scintillation analysis relative to untreated control; type: functional
Outline: (§2)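 A549 cells were incubated with Baf A1 (0.15 nM), DABMA (15 μM), both, or DMSO vehicle before DT was added, with the compounds kept present throughout. Toxin protection was read as protein synthesis and expressed as protection factor.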

A549 [9] = test: Inhibition of diphtheria induced toxicity in human A549 cells assessed as protection factor at 15 uM incubated for 20 hrs followed by replacement of [14c]-Leucine containing medium and measured after 4 hrs by liquid scintillation analysis relative to untreated control; type: functional; outline: as §2
L929 [10] = test: Cytoprotective activity in Pseudomonas aeruginosa exotoxin induced toxicity in mouse L929 cells assessed as protection factor after 18 hrs by liquid scintillation analysis relative to untreated control; type: functional
Outline: (§3)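 L929 cells were intoxicated with increasing doses of Pseudomonas exotoxin A for 18 h with compound (30 μM) or DMSO present. Protein synthesis was measured; duplicate wells, mean ± SD, one representative experiment (n = 3).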

A549 [11] = test: Selectivity index, ratio of CC50 for cytotoxicity against human A549 cells to EC50 for cytoprotective activity in diphtheria-induced cytotoxicity in human A549 cells
A549 [12] = test: Cytoprotection activity against diphtheria toxin-induced cytotoxicity against human A549 cells assessed as effect on protein synthesis incubated for 20 hrs followed by replacement of [14c]-Leucine containing medium and measured after 4 hrs by liquid scintillation analysis; type: functional, cell-based
Outline: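 A549 cells were incubated with compound and then challenged with increasing DT concentrations. DT cytotoxicity was read as protein synthesis inhibition. Data are mean of duplicate wells ± SD from one representative experiment (n = 3).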

L929 [13] = test: Cytoprotective activity in Pseudomonas aeruginosa exotoxin-induced toxicity in mouse L929 cells assessed as protection of protein synthesis after 18 hrs followed by replacement of [14c]-Leucine containing medium and measured after 4 hrs by liquid scintillation analysis by liquid scintillation analysis; type: functional, cell-based; outline: as §3
Zaire ebolavirus [14] = test: Antiviral activity against Zaire EBOV-mayinga expressing GFP infected in human HeLa cells preincubated for 1 hr followed by viral infection after 24 hrs by DAPI-staining based fluorescence assay relative to control; type: functional, 1976
A549 [15] = test: Induction of lysosomal activation in human A549 cells at 30 uM incubated for 2 hrs by LysoTracker Red staining based confocal microscopic analysis; type: functional, cell-based
Outline: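 A549 cells were pretreated 2 h with compound (30 or 60 μM) or DMSO, then stained with LysoTracker Deep Red (50 nM, 30 min) plus Hoechst. Intensity was read from 3 × 3 fields per well (10,000 cells/well) by imaging reader; mean ± SEM, n = 4; confocal images.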

Vero [16] = test: Inhibition of TcdB-induced cytotoxicity against African green monkey Vero cells assessed as reversal of toxin-induced cell rounding after 4 hrs by inverted microscopic analysis; type: functional, cell-based; conditions: Chlorocebus sabaeus; outline: as §1
[17] = Selectivity index, ratio of CC50 for cytotoxicity against mouse L929 cells to EC50 for cytoprotective activity in Pseudomonas aeruginosa exotoxin-induced cytotoxicity in mouse L929 cells; type: toxicity, cell-based; conditions: read-out: Ratio CC50/EC50
A549 [18] = test: Induction of morphological changes in human A549 cells assessed as change in mitochondria at 30 uM incubated for 24 hrs by MitoTracker Red based inverted microscopic method; type: functional, cell-based
A549 [19] = test: Induction of lysosomal activation in human A549 cells assessed as increase in endosomal volume by measuring Rab7 expression at 30 uM incubated for 6 hrs by immunostaining based confocal microscopic analysis; type: functional, cell-based
Outline: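 A549 cells were pretreated 6 h with compound or DMSO and immunostained for Rab7, with DAPI nuclei. Confocal imaging; fluorescence quantified in >30 cells (mean ± SEM), unpaired t test versus DMSO.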

Zaire ebolavirus [20] = test: Potency index, ratio of ABMA EC50 to compound EC50 for antiviral activity against Zaire Ebola virus -Mayinga expressing GFP infected in human HeLa cells; type: functional, 1976
Vero [21] = test: Inhibition of TcsL-induced cytotoxicity against African green monkey Vero cells assessed as reversal of toxin-induced cell rounding at 30 uM in presence of TcsL after 16 hrs by inverted microscopic analysis relative to ABMA; type: functional, Chlorocebus sabaeus; outline: as §1
HUVEC = test: Cytotoxicity against HUVEC assessed as reduction in cell viability at >100 uM incubated for 20 hrs and measured after 2 hrs by Alamar blue assay; type: cell-based; conditions: human
[22] = Selectivity index, ratio of CC50 for cytotoxicity against human HeLa cells to ratio of EC50 for Antiviral activity against Zaire EBOV-mayinga strain expressing GFP infected in human HeLa cells; type: toxicity, cell-based; conditions: read-out: Ratio CC50/EC50
A549 [23] = test: Induction of morphological changes in human A549 cells assessed as change in golgi apparatus at 30 uM incubated for 24 hrs by cyto-painter dye based inverted microscopic method; type: functional, cell-based
Vero [24] = test: Cytoprotection activity in African green monkey Vero cells assessed as inhibition of diphtheria induced toxicity incubated for 20 hrs followed by replacement of [14c]-Leucine containing medium and measured after 4 hrs by liquid scintillation analysis; type: functional, cell-based; conditions: Chlorocebus sabaeus

## COc1ccc(Br)cc1CNC12CC3CC(C)(CC(C)(C3)C1)C2
A549 [1]
  Activity: Active
Vero [2]
  inhibition: Active
[3]
  CC50 at 20 h: 117 µM
A549 [4]
  Activity: Non-Toxic
Vero [5]
  EC50: 15.8 µM
PC-3
  Activity: Active
A-431
  Activity: Active
A549 [6]
  Activity: Active
A549 [7]
  Activity: inactive
A549 [8]
  fold change (FC): 300
A549 [9]
  fold change (FC): 6.3
L929 [10]
  fold change (FC): 4.8
A549 [11]
  Ratio CC50/EC50: 4.7
A549 [12]
  EC50: 25.7 µM
L929 [13]
  EC50: 20.8 µM
Zaire ebolavirus [14]
  inhibition (INH): >50%
A549 [15]
  Activity: Active
Vero [16]
  EC50: 38.6 µM
[17]
  selectivity ratio: 4.35
A549 [18]
  Activity: inactive
A549 [19]
  Activity: Active
Zaire ebolavirus [20]
  Ratio EC50: 6.6
Vero [21]
  fold change (FC): 5.6
HUVEC
  Activity: Toxic
[22]
  selectivity ratio: 120
A549 [23]
  Activity: inactive
Vero [24]
  Activity: Active
